According to ChEMBL document CHEMBL4765452, “Discovery of (E)-N-(4-methyl-5-(3-(2-(pyridin-2-yl)vinyl)-1H-indazol-6-yl)thiazol-2-yl)-2-(4-methylpiperazin-1-yl)acetamide (IHMT-TRK-284) as a novel orally available type II TRK kinase inhibitor capable of overcoming multiple resistant mutants” (Eur J Med Chem, 2020):

Columns and labels:
[1] = Antiproliferative activity in mouse BAF3 cells assessed as growth inhibition after 72 hrs by CCK8 assay; type: cell-based
Method in brief: (§1)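 TEL- or LMNA-fusion isogenic BaF3 lines grown in RPMI 1640 with 10% FBS and 1% penicillin/streptomycin at 37 °C, 5% CO₂; suspension cells collected by spinning at 800 rpm for 4 min before use; growth inhibition scored as GI₅₀.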

[2] = biological target: High affinity nerve growth factor receptor (Homo sapiens, UniProt P04629); test: Inhibition of wild type TEL fused TRKA (unknown origin) transfected in mouse BAF3 cells assessed as growth inhibition after 72 hrs by CCK8 assay; type: cell-based
[3] = biological target: VEGFR2 (vascular endothelial growth factor receptor 2), wild type, TEL fusion (Homo sapiens, UniProt P35968); test: Inhibition of wild type TEL fused VEGFR2 (unknown origin) transfected in mouse BAF3 cells assessed as growth inhibition after 72 hrs by CCK8 assay; type: cell-based; conditions: mouse BaF3 cells transfected with wild type TEL-fused VEGFR2
[4] = test system: BaF3; test: Inhibition of LMNA fused TRKA V573M mutant (unknown origin) transfected in mouse BAF3 cells assessed as growth inhibition after 72 hrs by CCK8 assay; type: cell-based; conditions: Homo sapiens
[5] = test system: BaF3; test: Inhibition of LMNA fused TRKA F589L mutant (unknown origin) transfected in mouse BAF3 cells assessed as growth inhibition after 72 hrs by CCK8 assay; type: cell-based; conditions: Homo sapiens; method in brief: as §1
[6] = test system: High affinity nerve growth factor receptor (Homo sapiens), P04629 [G667C]; test: Inhibition of LMNA fused TRKA G667C mutant (unknown origin) transfected in mouse BAF3 cells assessed as growth inhibition after 72 hrs by CCK8 assay; type: cell-based; method in brief: as §1
[7] = test system: BaF3; test: Inhibition of LMNA fused TRKA G667S mutant (unknown origin) transfected in mouse BAF3 cells assessed as growth inhibition after 72 hrs by CCK8 assay; type: cell-based; conditions: Homo sapiens
[8] = Antiproliferative activity against human KM-12-LUC cells harboring […] fused TRKA assessed as growth inhibition after 72 hrs by CCK8 assay; type: functional; conditions: KM12-Luc
Method in brief: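 KM-12-LUC cells seeded at 3 × 10⁴ cells/mL, incubated overnight at 37 °C, 5% CO₂, then medium replaced with fresh medium containing a range of compound concentrations for 72 h; viability read by CCK-8 absorbance at 450 nm, normalized to DMSO control, GI₅₀ from curve fitting.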

[9] = test system: BaF3; test: Antitumor activity against mouse BAF3 cells harboring TEL fused TRKA allografted in nude mouse assessed as tumor growth inhibition at 80 mg/kg, po administered once daily for 10 days relative to control; type: functional; conditions: 240 h, time 10 day, read-out: TGI
Method in brief: (§2)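 Nu/nu mice given 1 million BaF3 cells (TEL-TRKA, TEL-TRKB, TEL-TRKC, LMNA-TRKA-F589L or LMNA-TRKA-G667S) in DMEM, 1:1 with matrigel, injected subcutaneously into the right flank; oral gavage began at 200–400 mm³, 5 mice per group, compound in 0.5% methylcellulose/0.4% Tween 80 in ddH₂O, 10 days; tumor volume [(W²×L)/2] and body weight recorded daily; TGI versus vehicle.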

[10] = test system: BaF3; test: Antitumor activity against mouse BAF3 cells harboring TEL fused TRKC allografted in nude mouse assessed as tumor growth inhibition at 80 mg/kg, po administered once daily for 10 days relative to control; type: functional; conditions: 240 h, time 10 day, read-out: TGI; method in brief: as §2
[11] = Antitumor activity against human […] cells xenografted in nude mouse assessed as tumor growth inhibition at 80 mg/kg, po administered once daily for 10 days relative to control; type: functional; conditions: KM12-Luc, 240 h, time 10 day, read-out: TGI
Method in brief: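 Nu/nu mice given 5 million KM-12-LUC cells in DMEM, 1:1 with matrigel, injected subcutaneously into the right flank; oral gavage started at tumor size 150–200 mm³, 5 mice per group, compound in 0.5% methylcellulose/0.4% Tween 80 in ddH₂O; body weight and tumor volume [(W²×L)/2] measured daily; TGI versus vehicle.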

VEGFR2 (vascular endothelial growth factor receptor 2), wild type, TEL fusion, sequence (P35968 whole entry, the tested form may be a part): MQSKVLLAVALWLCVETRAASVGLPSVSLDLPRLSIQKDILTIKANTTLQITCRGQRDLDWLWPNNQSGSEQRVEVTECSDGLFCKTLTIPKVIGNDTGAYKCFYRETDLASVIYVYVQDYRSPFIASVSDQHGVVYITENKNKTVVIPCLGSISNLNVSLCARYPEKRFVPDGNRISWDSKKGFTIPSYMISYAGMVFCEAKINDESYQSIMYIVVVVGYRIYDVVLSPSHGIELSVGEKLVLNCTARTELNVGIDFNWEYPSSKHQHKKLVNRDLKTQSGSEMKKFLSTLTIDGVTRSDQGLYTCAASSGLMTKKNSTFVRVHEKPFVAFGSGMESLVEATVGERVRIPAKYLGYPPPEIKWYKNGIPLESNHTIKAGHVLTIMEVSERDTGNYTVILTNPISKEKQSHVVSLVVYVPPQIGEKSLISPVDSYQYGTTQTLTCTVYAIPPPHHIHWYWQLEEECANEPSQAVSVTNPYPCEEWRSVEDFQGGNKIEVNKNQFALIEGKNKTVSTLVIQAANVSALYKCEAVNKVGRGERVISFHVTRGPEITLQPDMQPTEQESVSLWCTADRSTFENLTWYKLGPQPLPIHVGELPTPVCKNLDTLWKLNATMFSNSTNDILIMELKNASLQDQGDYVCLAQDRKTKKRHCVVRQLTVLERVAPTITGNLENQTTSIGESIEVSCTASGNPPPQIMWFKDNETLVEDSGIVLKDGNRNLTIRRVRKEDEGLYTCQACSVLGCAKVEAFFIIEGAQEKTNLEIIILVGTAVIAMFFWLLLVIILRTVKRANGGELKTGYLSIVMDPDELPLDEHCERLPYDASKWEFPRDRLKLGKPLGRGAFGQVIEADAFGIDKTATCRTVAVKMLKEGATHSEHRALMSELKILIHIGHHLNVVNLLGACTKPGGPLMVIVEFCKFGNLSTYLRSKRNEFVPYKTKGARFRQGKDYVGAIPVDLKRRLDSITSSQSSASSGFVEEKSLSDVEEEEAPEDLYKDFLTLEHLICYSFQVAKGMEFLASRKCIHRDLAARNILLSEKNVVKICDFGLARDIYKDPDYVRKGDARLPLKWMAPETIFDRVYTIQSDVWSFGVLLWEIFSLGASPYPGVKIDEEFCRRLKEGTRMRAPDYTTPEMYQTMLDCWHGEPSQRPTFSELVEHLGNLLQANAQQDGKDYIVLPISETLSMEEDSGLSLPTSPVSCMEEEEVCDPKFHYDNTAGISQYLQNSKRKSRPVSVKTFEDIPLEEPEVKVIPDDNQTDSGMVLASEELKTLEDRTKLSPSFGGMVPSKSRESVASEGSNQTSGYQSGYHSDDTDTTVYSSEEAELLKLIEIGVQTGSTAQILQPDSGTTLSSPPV
High affinity nerve growth factor receptor, sequence (P04629 33-796 limits assumed): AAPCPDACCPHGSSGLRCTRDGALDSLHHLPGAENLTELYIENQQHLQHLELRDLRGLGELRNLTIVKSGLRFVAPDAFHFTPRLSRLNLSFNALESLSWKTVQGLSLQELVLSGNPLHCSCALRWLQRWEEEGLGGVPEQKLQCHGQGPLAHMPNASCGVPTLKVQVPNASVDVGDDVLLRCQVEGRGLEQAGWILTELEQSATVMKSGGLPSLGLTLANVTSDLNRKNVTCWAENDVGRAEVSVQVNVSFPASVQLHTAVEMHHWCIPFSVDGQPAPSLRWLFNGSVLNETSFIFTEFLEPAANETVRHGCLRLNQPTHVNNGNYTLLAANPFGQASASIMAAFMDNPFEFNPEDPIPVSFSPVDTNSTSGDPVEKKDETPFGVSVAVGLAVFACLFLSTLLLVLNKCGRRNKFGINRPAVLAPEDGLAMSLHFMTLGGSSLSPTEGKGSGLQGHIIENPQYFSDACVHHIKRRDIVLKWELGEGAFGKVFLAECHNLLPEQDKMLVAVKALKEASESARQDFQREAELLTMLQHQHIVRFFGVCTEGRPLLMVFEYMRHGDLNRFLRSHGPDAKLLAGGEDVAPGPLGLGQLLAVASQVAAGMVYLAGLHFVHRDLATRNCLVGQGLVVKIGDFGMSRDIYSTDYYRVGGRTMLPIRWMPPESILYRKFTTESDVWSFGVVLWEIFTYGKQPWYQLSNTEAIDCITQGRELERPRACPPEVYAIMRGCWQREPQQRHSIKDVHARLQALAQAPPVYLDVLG
High affinity nerve growth factor receptor (Homo sapiens), P04629 [G667C], sequence (P04629 whole entry G667C, looked up, the tested form may be a part): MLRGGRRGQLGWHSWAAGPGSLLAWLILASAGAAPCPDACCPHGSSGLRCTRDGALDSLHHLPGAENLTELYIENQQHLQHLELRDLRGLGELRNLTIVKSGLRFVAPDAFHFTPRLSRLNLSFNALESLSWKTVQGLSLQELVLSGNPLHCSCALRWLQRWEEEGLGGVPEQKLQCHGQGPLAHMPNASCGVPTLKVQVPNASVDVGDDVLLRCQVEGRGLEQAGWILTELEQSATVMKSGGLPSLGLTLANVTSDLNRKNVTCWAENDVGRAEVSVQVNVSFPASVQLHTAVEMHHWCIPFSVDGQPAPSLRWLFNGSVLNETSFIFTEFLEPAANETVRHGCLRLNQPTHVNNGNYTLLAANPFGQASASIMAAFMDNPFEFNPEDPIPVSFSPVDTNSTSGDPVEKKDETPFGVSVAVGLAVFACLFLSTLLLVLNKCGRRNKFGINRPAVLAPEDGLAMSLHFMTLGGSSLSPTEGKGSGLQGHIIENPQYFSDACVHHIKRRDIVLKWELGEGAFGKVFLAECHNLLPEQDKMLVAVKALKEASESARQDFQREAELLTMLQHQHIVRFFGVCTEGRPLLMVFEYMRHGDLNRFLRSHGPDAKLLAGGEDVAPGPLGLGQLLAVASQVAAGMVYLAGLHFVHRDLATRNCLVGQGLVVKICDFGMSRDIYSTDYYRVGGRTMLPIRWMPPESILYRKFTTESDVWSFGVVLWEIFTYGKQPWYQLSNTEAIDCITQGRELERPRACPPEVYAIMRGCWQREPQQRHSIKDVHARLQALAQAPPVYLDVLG

Row | SMILES | GI50 at 72 h [1] | GI50 [2] | GI50 at 72 h [3] | also measured
1 | Cc1nc(NC(=O)CN2CCN(C)CC2)sc1-c1ccc2c(-c3cncc(F)c3)n[nH]c2c1 | 1690 nM | 54 nM | 1800 nM | –
2 | CN1CCN(Cc2ccc(NC(=O)Nc3cccc(Sc4ccc5c(/C=C/c6ccccn6)n[nH]c5c4)c3)cc2C(F)(F)F)CC1 | 3090 nM | 62 nM | 15 nM | –
3 | CN1CCN(Cc2ccc(NC(=O)CCSc3ccc4c(-c5cccnc5)n[nH]c4c3)cc2C(F)(F)F)CC1 | – | 736 nM | 9 nM | –
4 | Cc1nc(NC(=O)Cc2cccc(C(F)(F)F)c2)sc1-c1ccc2c(/C=C/c3ccccn3)n[nH]c2c1 | 2310 nM | 2 nM | 13 nM | –
5 | Cc1nc(NC(=O)CN2CCN(CCO)CC2)sc1-c1ccc2c(/C=C/c3ccccn3)n[nH]c2c1 | 1020 nM | 18 nM | 81 nM | –
6 | COCCOCC(=O)Nc1nc(C)c(-c2ccc3c(/C=C/c4ccccn4)n[nH]c3c2)s1 | 1070 nM | 35 nM | 1780 nM | –
7 | CN1CCN(Cc2ccc(NC(=O)NCCSc3ccc4c(/C=C/c5ccccn5)n[nH]c4c3)cc2C(F)(F)F)CC1 | – | 646 nM | 42 nM | –
8 | Cc1nc(NC(=O)CN2CCN(C)CC2)sc1-c1ccc2c(-c3cccnc3)n[nH]c2c1 | 5130 nM | 251 nM | 2630 nM | –
9 | Cc1nc(NC(=O)C2CCNCC2)sc1-c1ccc2c(/C=C/c3ccccn3)n[nH]c2c1 | 8710 nM | 145 nM | 3050 nM | –
10 | Cc1nc(NC(=O)CC2CCCNC2)sc1-c1ccc2c(/C=C/c3ccccn3)n[nH]c2c1 (stereo not given) | 8350 nM | 300 nM | 1930 nM | –
11 | CN1CCN(Cc2ccc(NC(=O)CCSc3ccc4c(/C=C/c5ccncc5)n[nH]c4c3)cc2C(F)(F)F)CC1 | 543 nM | 18 nM | 2 nM | –
12 | COc1ccc(CC(=O)Nc2nc(C)c(-c3ccc4c(/C=C/c5ccccn5)n[nH]c4c3)s2)cc1OC | 4870 nM | 40 nM | 19 nM | –
13 | O=C(Nc1cnn2ccc(N3CCC[C@@H]3c3cc(F)ccc3F)nc12)N1CC[C@H](O)C1 [LAROTRECTINIB] | > 10000 nM | – | – | GI50 [4]: 258 nM; GI50 [5]: 102 nM; GI50 [6]: 602 nM; GI50 [7]: 148 nM; GI50 [8]: 11 nM; inhibition in vivo at 80 mg/kg/day [9]: 38.5%; inhibition in vivo at 80 mg/kg/day [10]: 33.8%; inhibition in vivo at 80 mg/kg/day [11]: 78.9%
14 | Cc1nc(NC(=O)CN2CCN(C)CC2)sc1-c1ccc2c(-c3ccn(C)n3)n[nH]c2c1 | 1530 nM | 73 nM | 351 nM | –
15 | CN1CCN(Cc2ccc(C(=O)Nc3cccc(Sc4ccc5c(/C=C/c6ccccn6)n[nH]c5c4)c3)cc2C(F)(F)F)CC1 | 1260 nM | 920 nM | 13 nM | –
16 | Cc1nc(NC(=O)C2CCN(C)CC2)sc1-c1ccc2c(/C=C/c3ccccn3)n[nH]c2c1 | 2510 nM | 89 nM | 2040 nM | –
17 | Cc1nc(NC(=O)c2cccc(C(F)(F)F)c2)sc1-c1ccc2c(/C=C/c3ccccn3)n[nH]c2c1 | > 10000 nM | 3 nM | 5 nM | –
18 | Cc1nc(NC(=O)Cc2cccc3ccccc23)sc1-c1ccc2c(/C=C/c3ccccn3)n[nH]c2c1 | 3690 nM | 33 nM | 15 nM | –
19 | CC(=O)Nc1nc(C)c(-c2ccc3c(/C=C/c4ccccn4)n[nH]c3c2)s1 | 5240 nM | 4310 nM | 301 nM | –

Row | SMILES | GI50 at 72 h [1] | GI50 [2] | GI50 at 72 h [3] | also measured
20 | Cc1n[nH]c2cc(SCCC(=O)Nc3ccc(CN4CCN(C)CC4)c(C(F)(F)F)c3)ccc12 | – | 729 nM | 9 nM | –
21 | Cc1nc(NC(=O)CN2CCN(C)CC2)sc1-c1ccc2c(-c3cnc(N)nc3)n[nH]c2c1 | > 10000 nM | 752 nM | 5630 nM | –
22 | Cc1nc(NC(=O)CN2CCN(C)CC2)sc1-c1ccc2c(-c3cccc(F)c3)n[nH]c2c1 | 1740 nM | > 10000 nM | 1710 nM | –
23 | Cc1nc(NC(=O)CC2CCN(C)CC2)sc1-c1ccc2c(/C=C/c3ccccn3)n[nH]c2c1 | 1560 nM | 32 nM | 570 nM | –
24 | CN1CCN(Cc2ccc(C(=O)NCCSc3ccc4c(/C=C/c5ccccn5)n[nH]c4c3)cc2C(F)(F)F)CC1 | 4400 nM | 370 nM | 41 nM | –
25 | CN1CCN(Cc2ccc(C(=O)NCCCSc3ccc4c(/C=C/c5ccccn5)n[nH]c4c3)cc2C(F)(F)F)CC1 | – | 370 nM | 1 nM | –
26 | CN1CCN(Cc2ccc(NC(=O)CCSc3ccc4c(/C=C/c5cnccn5)n[nH]c4c3)cc2C(F)(F)F)CC1 | 1640 nM | 88 nM | 2 nM | –
27 | CN1CCN(Cc2ccc(NC(=O)CC(=O)Nc3ccc4c(/C=C/c5ccccn5)n[nH]c4c3)cc2C(F)(F)F)CC1 | 2500 nM | 248 nM | 4 nM | –
28 | Cc1nc(NC(=O)Cc2cccc(Cl)c2)sc1-c1ccc2c(/C=C/c3ccccn3)n[nH]c2c1 | 4100 nM | 2 nM | 10 nM | –
29 | Cc1nc(NC(=O)c2ccc(CN3CCN(C)CC3)cc2)sc1-c1ccc2c(/C=C/c3ccccn3)n[nH]c2c1 | 1460 nM | 8 nM | 12 nM | –
30 | Cc1nc(NC(=O)C(C)C)sc1-c1ccc2c(/C=C/c3ccccn3)n[nH]c2c1 | 1580 nM | 251 nM | 181 nM | –
31 | Cc1nc(NC(=O)Nc2cccc(C(F)(F)F)c2)sc1-c1ccc2c(/C=C/c3ccccn3)n[nH]c2c1 | 105 nM | 3 nM | 4 nM | –
32 | CN1CCN(Cc2ccc(NC(=O)CCSc3ccc4c(-c5ccncc5)n[nH]c4c3)cc2C(F)(F)F)CC1 | – | 448 nM | 1 nM | –
33 | Cc1nc(NC(=O)CC2CCNCC2)sc1-c1ccc2c(/C=C/c3ccccn3)n[nH]c2c1 | > 10000 nM | 116 nM | 982 nM | –
34 | CSCCC(N)C(=O)Nc1nc(C)c(-c2ccc3c(/C=C/c4ccccn4)n[nH]c3c2)s1 (stereo not given) | 594 nM | 13 nM | 101 nM | –
35 | Cc1nc(NC(=O)C(N)Cc2ccccc2)sc1-c1ccc2c(/C=C/c3ccccn3)n[nH]c2c1 (stereo not given) | 708 nM | 68 nM | 97 nM | –
36 | CN1CCN(Cc2ccc(NC(=O)CCSc3ccc4c(/C=C/c5ccccn5)n[nH]c4c3)cc2C(F)(F)F)CC1 | – | 63 nM | 2 nM | –
37 | Cc1ccc(-c2n[nH]c3cc(SCCC(=O)Nc4ccc(CN5CCN(C)CC5)c(C(F)(F)F)c4)ccc23)cn1 | – | 516 nM | 1 nM | –
